Rpn11 block: Rpn11 (PSMD14) deubiquitinase inhibitors, primary screen, biochemical, fluorescence polarization, uHTS. inhibition, % at 20 µM. 26S proteasome non-ATPase regulatory subunit 14 (Homo sapiens), O00487. 360,000 tested, 0.59% active. human 26S proteasome, Ub4-pepOG fluorescence polarization; 20S core pre-blocked with epoxomicin;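 active = inhibition at 20 µM, scaled to each plate's controls, above about 33%, limit read from the data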
Xi reactivation: activators of inactive X chromosome reactivation, primary screen, imaging, XiGFP fibroblasts, GFP high-content imaging, set 2 | activation, % at 7.58 µM | AID 743238, 2013 | XiGFP mouse fibroblasts, % GFP-positive cells imaging, 3 d; cells co-treated with 5-aza-dC sensitizer; scaled so ellipticine positive control = 100% | 360,000 tested, 0.055% active;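 active = mean normalized replicate activation at least 10% and every replicate at or above 10%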
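assay system = SV40-immortalized XiGFP fibroblast cells, line 68-5-11 | buffer or medium = DMEM plus 5-aza-dC sensitizer | doses = single-point pinned compound dosing | times = 3-day compound exposure, then 15 min fixation at room temperature | benchmarks = positive control ellipticine, 6 µM final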
NadD inh: inhibitors of S. aureus NadD, primary screen, biochemical, colorimetric, uHTS; Nicotinate-nucleotide adenylyltransferase NadD (Staphylococcus aureus N315); purified NadD enzyme, colorimetric absorbance read-out; inhibition, % at 20 µM; 360,000 tested, 0.78% active; in the data active = inhibition above about 26%
Rin1 Abl inh: inhibitors of Rin1-Abl protein binding, primary screen, biochemical, TR-FRET | 360,000 tested, 0.4% active | AID 588664, 2011 | Tyrosine-protein kinase ABL1 (Homo sapiens) + Ras and Rab interactor 1 (Homo sapiens), … | inhibition, % at 7.35 µM; in the data active = inhibition above about 5%, passing the limit was not always enough
ABHD5-PLIN5 inh: ABHD5-PLIN5 interaction inhibitors, primary screen, cell lysate, split luciferase complementation, luminescence; Split G. princeps luciferase complementation, 4 h; Perilipin-5 (Homo sapiens) + 1-acylglycerol-3-phosphate O-acyltransferase ABHD5 (Homo …; 360,000 tested, 0.78% active; inhibition, % at 4 µM; AID 602281, 2012;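 active = inhibition above the mean inhibition across every tested compound plus 3 SD, cut at about 22% in these data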
Target sequence (Q00G26 whole entry, looked up): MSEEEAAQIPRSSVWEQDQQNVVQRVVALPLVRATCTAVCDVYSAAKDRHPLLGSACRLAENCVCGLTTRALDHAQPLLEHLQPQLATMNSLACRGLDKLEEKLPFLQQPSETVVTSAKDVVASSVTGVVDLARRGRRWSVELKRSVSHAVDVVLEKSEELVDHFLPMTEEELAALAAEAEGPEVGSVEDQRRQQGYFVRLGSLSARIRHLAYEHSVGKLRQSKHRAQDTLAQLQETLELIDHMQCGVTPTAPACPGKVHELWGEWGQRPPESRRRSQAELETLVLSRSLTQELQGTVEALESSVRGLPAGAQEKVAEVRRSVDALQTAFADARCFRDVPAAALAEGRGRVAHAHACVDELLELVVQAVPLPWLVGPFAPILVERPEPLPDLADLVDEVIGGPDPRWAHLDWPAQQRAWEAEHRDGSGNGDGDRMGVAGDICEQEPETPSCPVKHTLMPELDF
Target sequence (Q8WTS1 whole entry, looked up): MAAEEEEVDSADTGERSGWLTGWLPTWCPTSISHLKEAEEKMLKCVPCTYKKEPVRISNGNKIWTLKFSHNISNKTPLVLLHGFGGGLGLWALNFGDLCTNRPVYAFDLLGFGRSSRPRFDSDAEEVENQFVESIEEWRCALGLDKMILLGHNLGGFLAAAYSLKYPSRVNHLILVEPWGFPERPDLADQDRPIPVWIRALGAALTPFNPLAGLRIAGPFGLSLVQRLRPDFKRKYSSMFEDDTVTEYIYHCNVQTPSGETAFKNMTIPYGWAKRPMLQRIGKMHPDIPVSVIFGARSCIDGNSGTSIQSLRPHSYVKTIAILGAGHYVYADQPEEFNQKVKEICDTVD
Rin1 Abl conf: Rin1-Abl binding inhibitor retest, confirmation, biochemical, TR-FRET. shares compounds with Rin1 Abl inh. purified proteins. inhibition, % at 7.35 µM. 1,300 tested, 49% active
GFP quench-1: GFP fluorescence inhibitors and quenchers, artefact control for Rin1-Abl interaction inhibitor project, biochemical; 1,300 tested, 8.5% active; shares compounds with Rin1 Abl inh; inhibitors/quenchers counterscreen; inhibition, % at 6.75 µM;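 note: ABL1-eGFP fusion protein alone without its partner RIN1-SBP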
GFP quench DR: GFP fluorescence inhibitors and quenchers, dose response, artefact control for Rin1-Abl interaction inhibitor project, biochemical; IC50, µM; AID 602182, 2012; shares compounds with Rin1 Abl inh; GFP fluorescence interference/quenching counterscreen; 230 tested, under 10 active; call rule not given here;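 note: ABL1-eGFP fusion protein alone without its RIN1 binding partner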
GFP quench-2: GFP fluorescence inhibitors and quenchers, late-stage follow-up, artefact control for Rin1-Abl interaction inhibitor project, biochemical, dose response. IC50, µM. GFP fluorescence quenching counterscreen. shares compounds with Rin1 Abl inh. 25 tested, under 10 active; call rule not given here
Of the large screens only hits and unclear results are named; the others gave an inactive call (follow-up assays come after a bar, where shown). Rows were chosen to be rich in hits. Some 1.9% of all compounds tested hit in one or more screens of this group. Cut-off read from the data, not from the text of the source, unless noted: active = inhibition above about 6.5%; inactive = the rest.

CC(=O)Nc1ccc(-c2ccnc3c2CC(C(=O)NCc2ccc(N4CCN(C)CC4)cc2)O3)cc1 (stereo not drawn)	Rin1 Abl inh 14 | Rin1 Abl conf 14 | GFP quench-1 inactive
NS(=O)(=O)c1ccc(N=Nc2c[nH]c(=O)c(O)c2)cc1	Rin1 Abl inh 18 | Rin1 Abl conf 14 | GFP quench-1 24
O=C(CNC(=O)Cc1ccccc1)N=Nc1c(O)[nH]c2ccccc12	none
CC(=O)NC(c1cccs1)c1cc(F)c2cccnc2c1O (stereo not drawn)	Rin1 Abl inh 17 | Rin1 Abl conf 13 | GFP quench-1 inactive
O=C1CCC([N+](=O)[O-])C(c2ccc(C(F)(F)F)cc2)N1 (stereo not drawn)	Rin1 Abl inh 8.2 | Rin1 Abl conf inactive | GFP quench-1 inactive
CCOC(=O)N1CCN(C(=O)/C=C/c2ccc(OC)c(OC)c2)CC1	none
Cc1c(C(=O)NCC(c2ccco2)N(C)C)oc2c(Cl)cccc12 (stereo not drawn)	Rin1 Abl inh 39 | Rin1 Abl conf 47 | GFP quench-1 inactive | GFP quench DR inactive | GFP quench-2 inactive
CCOC(=O)CCCCC(=O)c1[nH]c(=O)[nH]c1CSc1nc(-c2ccccc2)c(C#N)c(=O)[nH]1	Rin1 Abl inh 61.0 (no result: Xi reactivation) | Rin1 Abl conf 75.5 | GFP quench-1 inactive | GFP quench DR inactive
COc1ccccc1CN1[C@@H]2c3cccc(=O)n3C[C@@H]2[C@@H](CO)[C@@H]1C(=O)NCCc1ccncc1	none (no result: Rpn11 block, NadD inh, Rin1 Abl inh, ABHD5-PLIN5 inh)
CC(C)OC(=O)CSc1nnc(Cc2ccccc2)n1C	Rin1 Abl inh 8.9 (no result: Xi reactivation) | Rin1 Abl conf inactive | GFP quench-1 inactive
Cc1csc(NC(=O)CSc2sc3c(O)cc(=O)[nH]c3c2C#N)n1	none
C[C@H](CO)N1C[C@H](C)[C@H](CN(C)C)Oc2cc(C3=CCCCC3)ccc2S1(=O)=O	none (no result: Rpn11 block, NadD inh, Rin1 Abl inh, ABHD5-PLIN5 inh)
COc1ccccc1-n1c(-c2ccc(Cl)cc2)c[nH]c1=S	Rin1 Abl inh 7.5 | Rin1 Abl conf inactive | GFP quench-1 inactive
Nc1nnc(CCCCc2cccs2)o1	Rin1 Abl inh 7.6 (no result: Xi reactivation) | Rin1 Abl conf inactive | GFP quench-1 inactive
C#CCO[C@@H]1C[C@H](n2ccc(NC(=O)c3ccccc3)nc2=O)O[C@@H]1CO	Rin1 Abl inh 10 | Rin1 Abl conf inactive | GFP quench-1 inactive
Clc1ccc(C2[C@H]3CN(Cc4cccnc4)[C@H](c4ccccc4)C34CC2(c2cccnc2)C4)cn1 (stereo partly drawn)	Rin1 Abl inh 59 | Rin1 Abl conf 72 | GFP quench-1 inactive
COc1ccc(CNC(=O)C2(C)Cc3c(-c4cccc(C(N)=O)c4)ccnc3O2)cc1OC (stereo not drawn)	Rin1 Abl inh 11 | Rin1 Abl conf 7.2 | GFP quench-1 inactive
Cc1ccc(CNC(=O)COC(=O)CCCOc2ccc(Cl)cc2Cl)cc1	none
O=C(NCCOc1nc(N2CCOCC2)nc(N2CCOCC2)n1)Nc1ccccc1	Rin1 Abl inh 6.9 (no result: Xi reactivation) | Rin1 Abl conf inactive | GFP quench-1 inactive
Cc1cc(Oc2ccc(=O)n(C)n2)nc(SCCOc2ccccc2)n1	Rin1 Abl inh 33 | Rin1 Abl conf inactive | GFP quench-1 inactive
